Bioassay records deposited in PubChem BioAssay by The Scripps Research Institute Molecular Screening Center.
RORA inh – inhibitors of human nuclear receptor RORA. CHO-K1 Gal4-RORA LBD luciferase reporter, luminescence. inhibition, % at 10 µM. actives 0.43% (n = 65,000);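 active = inhibition above the mean of all tested compounds plus 3 SD, cut at about 52% in these data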
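System: transiently transfected CHO-K1 cells, Gal4-DBD/human RORA-LBD fusion plus 5xGal4-luciferase reporter. Doses: one dose of 10 µM final. Timing: 20 h compound treatment, 37 °C. Measured by: luminescence. Evaluation: % inhibition of basal luciferase versus +RORA/-RORA DMSO controls. Benchmarks: mock-transfected cells as 100%, +RORA DMSO cells as 0%. Replicates: single test per compound.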
Hits are given with their value. Many of the other results were omitted from the sample, so hits are more common in it than they were.

`Nc1ccc(S(=O)(=O)N2CC3CC(C2)c2cccc(=O)n2C3)cc1` (stereo not given) gave RORA inh inactive.
COc1ccc2c(c1)c(C(=O)CN1CCN(C)CC1)c(C)n2Cc1ccccc1 was read as RORA inh inactive.
COc1cc2nc(CN3CC=C(c4ccccc4)CC3)[nH]c(=O)c2cc1OC was read as RORA inh 80.
For CC1(C)CN=C(Nc2nc3ccccc3s2)S1 the results were RORA inh inactive.
CCC(=NC1CC1)c1c(O)n(-c2ccc(OC)cc2)c(=O)[nH]c1=O was read as RORA inh inactive.
Screening COCCOC(=O)C1=C(N)Oc2c(c(=O)oc3ccccc23)C1c1ccncc1 (stereo not given) returned RORA inh inactive.
For Cc1ccccc1-n1c(O)c(C=Nc2ccc(N(C)C)cc2)c(=O)[nH]c1=O the results were RORA inh inactive.
`CCn1nc(-c2cccs2)nc2c(=O)n(C)c(=O)nc1-2` gave RORA inh 91.
Screening O=C1CN=C(c2ccccc2)c2oc3ccc(Br)cc3c2N1 returned RORA inh inactive.
Screening O=C1NC(=O)C(CCc2ccncc2)(C2CCCCC2)C(=O)N1 returned RORA inh inactive.
